Assay [1] is described as follows: Growth inhibition of human A172 cells after 6 days. The format is functional, cell-based. The conditions noted are these: a 172.
Assay [2] is described as follows: Cytotoxicity against human A172 cells after 6 days. Format: functional, cell-based, A 172. In a few lines:
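A172 glioma cells in high-glucose DMEM with 10% heat-inactivated FBS and penicillin/streptomycin, seeded at 5 × 10^3 cells/mL (1 mL/well). After 24 h, alkaloids were added from fresh 1 mg/mL DMSO stocks (final DMSO ≤0.5%; controls DMSO-matched). Total cell number counted by particle counter after 6 days. IC50 (50% inhibition vs untreated) taken from dose–response curves; mean ± SD, ≥3 independent experiments.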

The mark [3] stands for this setting: Homo sapiens, A 172, 144 h, read-out: IC50.

As usually defined, the IC50 is the concentration at which inhibition is half-maximal.

Each structure is given as a SMILES string. ≈ marks a conversion by molar mass, not a printed value. Bounds are passed on as bounds.

In turn, `C=C1[C@H]2C[C@H]3C4N5C[C@]6(C)CCC[C@]47[C@H]([C@H]2OC(=O)c2ccccc2)C3(C[C@]5(OC(=O)c2ccccc2)[C@H]67)[C@@H]1O` came in with a relative cell growth in assay [1] of 0.76. The molecule further displayed a half-inhibitory concentration (IC50) in assay [2] (a 172) of 1.3 µg/mL (≈ 2.42 µM).

`C=C1[C@H]2C[C@H]3C4N5C[C@]6(C)CCC[C@]47[C@H]([C@H]2OC(=O)/C=C/c2ccccc2)C3(C[C@]5(O)[C@H]67)[C@@H]1O` gave a relative cell growth in assay [1] of 0.49. Also, the half-maximal inhibitory concentration (IC50) in assay [2] (setting [3]) came to 0.89 µg/mL (≈ 1.94 µM).

In assay [1], `C=C1[C@H]2C[C@H]3C4N5C[C@]6(C)CCC[C@]47[C@H]([C@H]2OC(=O)c2ccc(OC)cc2)C3(C[C@]5(O)[C@H]67)[C@@H]1O` had a relative cell growth of 0.23. The IC50 in assay [2] (setting [3]) was determined as 1.3 µg/mL (≈ 2.8 µM).

`C=C1[C@H]2C[C@H]3C4N5C[C@]6(C)CCC[C@]47[C@H]([C@H]2O)C3(C[C@]5(OC(=O)/C=C/c2ccccc2)[C@H]67)[C@@H]1O` came in with a relative cell growth in assay [1] of 0.97.

In turn, `C=C1[C@H]2C[C@H]3C4N5C[C@]6(C)CCC[C@]47[C@H]([C@H]2O)C3(C[C@]5(OC(=O)c2ccccc2)[C@H]67)[C@@H]1O` came in with a relative cell growth in assay [1] of 0.93.

Consider `C=C1[C@H]2C[C@H]3C4N5C[C@]6(C)CCC[C@]47[C@H]([C@H]2O)C3(C[C@]5(OC(=O)c2ccc(OC)cc2)[C@H]67)[C@@H]1O`, for which the relative cell growth in assay [1] was 0.99.

As to `C=C1[C@H]2C[C@H]3C4N5C[C@]6(C)CCC[C@]47[C@H]([C@H]2OC(=O)c2cccc(C(F)(F)F)c2)C3(CC5[C@H]67)[C@@H]1O`, in assay [1], the relative cell growth was 0.6.

For the molecule `C=C1[C@H]2C[C@H]3C4N(Cc5ccccc5)C[C@]5(C)CCC[C@]46[C@H]([C@H]2O)C3(CC(=O)[C@H]56)[C@@H]1OCc1ccccc1` (some centres not stated), the relative cell growth in assay [1] came out at 1.04. In assay [2] (setting [3]), the half-maximal inhibitory concentration (IC50) was above 5 µg/mL.

`C=C1[C@@H](O)[C@]23C[C@@H]1[C@@H](OC(=O)c1ccccc1)C[C@H]2[C@@]12C4C3C[C@@H]1[C@@](C)(CC[C@H]2O)CN4CC` returned a relative cell growth in assay [1] of 0.82.

With `C=C1[C@@H](O)[C@]23C[C@@H]1[C@@H](OC(=O)c1ccc(OC)cc1)C[C@H]2[C@@]12C4C3C[C@@H]1[C@@](C)(CC[C@H]2O)CN4CC`, the relative cell growth in assay [1] is 0.84.

The molecule `C=C1[C@@H](O)[C@]23C[C@@H]1[C@@H](OC(C)=O)C[C@H]2[C@@]12C4C3C[C@@H]1[C@@](C)(CC[C@H]2O)CN4CC` displayed a relative cell growth in assay [1] of 0.66. In addition, the IC50 in assay [2] (setting [3]) is 5.6 µg/mL (≈ 13.9 µM).

In the case of `COC[C@]12CC[C@H](O)[C@]34C(NC1)[C@@](O)([C@@H](OC)[C@H]23)[C@@]1(O)C[C@H](OC)[C@H]2C[C@@H]4[C@@H]1[C@H]2OC`, in assay [1], the relative cell growth came to 0.93.

`COC[C@]12CC[C@H]3OC1NC1[C@@]34[C@@H]3C[C@H]5[C@H](OC)[C@@H]3[C@](O)(C[C@@H]5OC)[C@]1(O)[C@@H](OC)[C@H]24` yielded a relative cell growth in assay [1] of 1.14.

For the molecule `C=C1[C@H]2C[C@H]3C4N5C[C@]6(C)CCC[C@]47[C@H]([C@H]2OC(=O)c2cccc(C(F)(F)F)c2)C3(C[C@]5(O)[C@H]67)[C@@H]1O`, the relative cell growth in assay [1] was found to be 0.58.

`COC[C@]12CC[C@H]3OC1NC1[C@@]34[C@@H]3C[C@H]5[C@H](O)[C@@H]3[C@](O)(C[C@@H]5OC)[C@]1(O)[C@@H](OC)[C@H]24` displayed a relative cell growth in assay [1] of 1.04.

`CCN1C[C@]2(COC)CC[C@H](OC)[C@]34C1[C@@](O)([C@@H](OC)[C@H]23)[C@@]1(O)C[C@H](OC)[C@H]2C[C@@H]4[C@@H]1[C@H]2OC(C)=O` had a relative cell growth in assay [1] of 0.99.

Molecule `C=C1[C@H]2C[C@H]3C4N5C[C@]6(C)CCC[C@]47[C@H]([C@H]2O)C3(C[C@]5(O)[C@H]67)[C@@H]1OC(=O)c1ccc(OC)c(OC)c1` came in with a relative cell growth in assay [1] of 0.97. The IC50 in assay [2] (setting [3]) is 2.9 µg/mL (≈ 5.88 µM).

For `CCN1C[C@]2(COC)CC[C@H](O)[C@]34C1[C@@](O)([C@@H](OC)[C@H]23)[C@@]1(O)C[C@H](OC)[C@H]2C[C@@H]4[C@@H]1[C@H]2OC(C)=O`, the relative cell growth in assay [1] turned out to be 1.11.

For `C=C1[C@H]2C[C@H]3C4N(Cc5ccccc5)C[C@]5(C)CCC[C@]46[C@H]([C@H]2O)C3(CC(=O)[C@H]56)[C@@H]1O` (some centres not stated), the relative cell growth in assay [1] stood at 1.01.

For `C=C1[C@H]2C[C@H]3C4N5C[C@]6(C)CCC[C@]47[C@H]([C@H]2O)C3(C[C@]5(OC(=O)c2ccc(OC)c(OC)c2)[C@H]67)[C@@H]1O`, the relative cell growth in assay [1] is 0.84. The IC50 in assay [2] (setting [3]) worked out at 3.7 µg/mL (≈ 7.5 µM).

In the case of `C=C1[C@H]2C[C@H]3C4N5C[C@]6(C)CCC[C@]47[C@H]([C@H]2O)C3(C[C@]5(OC(=O)c2cccc(C(F)(F)F)c2)[C@H]67)[C@@H]1O`, in assay [1], the relative cell growth stood at 1.04.

In assay [1], `COC[C@]12CC[C@H](O)[C@]34C(NC1)[C@@](O)([C@@H](OC)[C@H]23)[C@@]1(O)C[C@H](OC)[C@H]2C[C@@H]4[C@@H]1[C@H]2O` registered a relative cell growth of 0.9.

On to `C=C1[C@H]2C[C@H]3C4N5C[C@]6(C)CCC[C@]47[C@H]([C@H]2O)C3(C[C@]5(OC(=O)c2ccc([N+](=O)[O-])cc2)[C@H]67)[C@@H]1O`, for which, in assay [1], the relative cell growth came to 0.96.

`C=C1[C@H]2C[C@H]3C4N5C[C@]6(C)CCC[C@]47[C@H]([C@H]2OC(=O)c2ccc(OC)c(OC)c2)C3(C[C@]5(O)[C@H]67)[C@@H]1O`: the relative cell growth in assay [1] amounted to 0.47. Further, the IC50 in assay [2] (setting [3]) was 1.2 µg/mL (≈ 2.43 µM).

`C=C1[C@@H](O)[C@]23C[C@@H]1[C@@H](OC(=O)c1ccc(OC)c(OC)c1)C[C@H]2[C@@]12C4C3C[C@@H]1[C@@](C)(CC[C@H]2O)CN4CC` came in with a relative cell growth in assay [1] of 0.97.

In assay [1], `C=C1[C@@H](OC(C)=O)[C@]23C[C@@H]1[C@@H](OC(C)=O)C[C@H]2[C@@]12C4C3C[C@@H]1[C@@](C)(CC[C@H]2O)CN4CC` yielded a relative cell growth of 1.03.

Regarding `C=C1[C@@H](OC(C)=O)[C@]23C[C@@H]1[C@@H](OC(C)=O)C[C@H]2[C@@]12C4C3C[C@@H]1[C@@](C)(CC[C@H]2OC(C)=O)CN4CC`, the relative cell growth in assay [1] was determined as 1.02. The IC50 in assay [2] (setting [3]) is above 5 µg/mL.

`C=C1[C@H]2C[C@H]3C4N5C[C@]6(C)CCC[C@]47[C@H]([C@H]2OC(=O)c2ccc([N+](=O)[O-])cc2)C3(C[C@]5(O)[C@H]67)[C@@H]1O`: in assay [1], the relative cell growth is 0.22. For the same molecule, in assay [2] (setting [3]), the half-maximal inhibitory concentration (IC50) was 1.5 µg/mL (≈ 3.13 µM).

Take `CCN1C[C@]2(COC)[C@H](O)C[C@H](OC)[C@]34C1C([C@H](OC)[C@H]23)[C@]1(OC)[C@H]2[C@@H](OC(=O)c3ccc(OC)cc3)[C@](O)(C[C@H]24)[C@@H](OC)[C@@H]1O` [ALJESACONITINE A]: the relative cell growth in assay [1] is 0.93.

On to `C=C1[C@@H](OC(C)=O)[C@]23C[C@@H]1[C@@H](O)C[C@H]2[C@@]12C4C3C[C@@H]1[C@@]1(C)CC[C@H]2OC1N4CC` [DEHYDROLUCIDUSCULINE], for which the relative cell growth in assay [1] came out at 1.18. In assay [2] (setting [3]), the concentration for half-maximal inhibition (IC50) was above 5 µg/mL.

With `CCN1C[C@]2(C)CC[C@H](OC)[C@@]34C1[C@@]1(OCO[C@@]15C[C@H](OC)[C@H]1C[C@@H]3[C@@H]5[C@H]1O)[C@@H](O)[C@H]24` [DELPHELINE], the relative cell growth in assay [1] was determined as 1.1.

`CCN1C[C@]2(COC)CC[C@H](OC)[C@]34C1C([C@H](OC)[C@H]23)[C@]1(OC(C)=O)[C@H]2[C@@H](OC(=O)c3ccccc3)[C@](O)(C[C@H]24)[C@@H](OC)[C@@H]1O` [DEOXYACONITINE] showed a relative cell growth in assay [1] of 0.99.

For the molecule `CCN1C[C@]2(COC)CC[C@H](OC)[C@]34C1C([C@H](OC)[C@H]23)[C@]1(OC(C)=O)[C@H]2[C@@H](OC(=O)c3ccc(OC)cc3)[C@](O)(C[C@H]24)[C@@H](OC)[C@@H]1O` [DEOXYJESACONITINE], the relative cell growth in assay [1] came out at 0.97.

Turning to `COC[C@]12CN(C)C3C4[C@H](OC)[C@H]1[C@@]3([C@@H](OC)C[C@H]2O)[C@@H]1C[C@@]2(O)[C@H](OC(=O)c3ccccc3)[C@@H]1[C@]4(OC)[C@@H](O)[C@@H]2OC` [HOKBUSINE A], the relative cell growth in assay [1] stood at 1.03.

In turn, `COC[C@@]12CC[C@H](OC)[C@]34C(C([C@H](OC)[C@H]13)[C@]1(OC(C)=O)[C@H]3[C@@H](OC(=O)c5ccccc5)[C@](O)(C[C@H]34)[C@@H](OC)[C@@H]1O)N(C)C2` [HYPACONITINE] registered a relative cell growth in assay [1] of 1.08.

`C=C1[C@H]2C[C@H]3C4N5C[C@]6(C)CCC[C@]47[C@H]([C@H]2O)C3(CC5[C@H]67)[C@@H]1O` [KOBUSINE] returned a relative cell growth in assay [1] of 0.76. Also, in assay [2] (setting [3]), the IC50 is above 5 µg/mL.

The molecule `C=C1[C@H]2C[C@H]3C4N5C[C@]6(C)CCC[C@]47[C@H]([C@H]2O)C3(C[C@]5(O)[C@H]67)[C@@H]1O` [PSEUDOKOBUSINE] displayed a relative cell growth in assay [1] of 0.84. In addition, in assay [2] (setting [3]), the half-maximal inhibitory concentration (IC50) was above 5 µg/mL.

Take `CC(=O)O[C@H]1C[C@H]2C3C4C[C@@H]5[C@@]6(C)CC[C@H](OC(C)=O)[C@@]5(C4N(C)C6)[C@@H]3[C@H]1[C@@]1(CO1)[C@H]2O` (some centres not stated) [YESOXINE]: the relative cell growth in assay [1] amounted to 1.01. In addition, in assay [2] (setting [3]), the 50% inhibitory concentration (IC50) is above 5 µg/mL.

The values above are taken from ChEMBL document CHEMBL1141436, “Inhibitory effects of diterpenoid alkaloids on the growth of A172 human malignant cells” (J Nat Prod, 2007).
